Data from ChEMBL document CHEMBL3259699, “Digitoxin analogues with improved anticytomegalovirus activity” (ACS Med Chem Lett, 2014).
Active and inactive are the calls of the source. The rule behind the calls is not given here.

Tests used:
[1] = Selectivity index, ratio of CC50 for HFF to EC50 for Human cytomegalovirus Towne infected in human foreskin fibroblasts
Summary of the method: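 SI calculated as CC50/EC50. CC50 from MTT assay in uninfected HFFs. EC50 from pp28-luciferase HCMV Towne inhibition in infected HFFs.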

[2] = Cytotoxicity against HFF assessed as inhibition of cell viability after 3 days by MTT assay; type: cell-based; conditions: human, HFF cells
Summary of the method: (§1)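 Uninfected HFFs exposed to a concentration range at 37 °C for 3 days. MTT (5 mg/mL stock in PBS) added for 3 h at 37 °C. Formazan dissolved in DMSO and absorbance read. Triplicates in three independent experiments, mean ± SD. CC50 from dose-response curves.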

[3] = Cytotoxicity against HFF assessed as inhibition of cell viability after 3 days by trypan blue exclusion assay; type: cell-based; conditions: human, HFF cells
Human betaherpesvirus 5 [4] = assay: Antiviral activity against Human cytomegalovirus Towne infected in HFF assessed as inhibition of viral replication by measuring pp28 expression at 72 hrs post-infection by luciferase assay; type: functional, organism-based; conditions: Human betaherpesvirus 5, Towne
Summary of the method: (§2)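 HFFs infected with pp28-luciferase reporter HCMV at MOI 1 pfu/cell and treated across a concentration range. Luciferase activity read in cell lysates at 72 hpi. Triplicates in three independent experiments, mean ± SD. EC50 taken from dose-response curves.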

[5] = Cytotoxicity against HFF assessed as inhibition of cell proliferation at 0.1 uM after 3 days by MTT assay; type: cell-based; conditions: human, HFF cells; summary of the method: as §1
HFF [6] = assay: Effect on lovastatin-induced cell cycle arrest in HFF infected with HCMV assessed as accumulation at G0/1 phase treated for 24 hrs after incubation with early G1 inhibitor lovastatin for 48 hrs by propidium iodide staining based flow cytometry; type: ADME; conditions: human
Summary of the method: (§3)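 HFFs pretreated 48 h with mimosine or lovastatin, washed and released, then HCMV-infected and treated 24 h (1 day) with compound. Trypsinized, permeabilized at −20 °C for 12 h, stained with propidium iodide and analysed by flow cytometry.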

HFF [7] = assay: Cell cycle arrest in HFF infected with HCMV assessed as accumulation at G0/1 phase after 24 hrs by propidium iodide staining based flow cytometry; type: ADME; conditions: human
Summary of the method: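 HFFs serum-starved for 48 h, released, infected with Towne HCMV and treated with compound for 24 h. Cells trypsinized, permeabilized at −20 °C for 12 h, stained with propidium iodide and analysed by flow cytometry. Controls: serum-containing medium and GCV.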

HFF [8] = assay: Effect on mimosine-induced cell cycle arrest in HFF infected with HCMV assessed as accumulation at G0/1 phase treated for 1 day after incubation with mid-G1 inhibitor mimosine for 48 hrs by propidium iodide staining based flow cytometry; type: ADME; conditions: human, 24 h; summary of the method: as §3
Human betaherpesvirus 5 [9] = assay: Antiviral activity against Human cytomegalovirus TB40 infected in HFF assessed as inhibition of viral replication at 50 nM after 3 days by GFP-based fluorescence analysis; type: functional, organism-based
Summary of the method: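 Human foreskin fibroblasts (HFFs) infected with HCMV-TB40 (GFP-expressing) at MOI 1 pfu/cell, then treated with compound for 3 days. Read-out: GFP fluorescence, with a bright-field image for comparison.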

Human betaherpesvirus 5 [10] = assay: Antiviral activity against Human cytomegalovirus Towne infected in HFF assessed as inhibition of viral replication by measuring pp28 expression at 50 nM at 72 hrs post-infection by luciferase assay; type: functional, organism-based; summary of the method: as §2
Human betaherpesvirus 5 [11] = assay: Antiviral activity against Human cytomegalovirus Towne infected in HFF assessed as plaque reduction at 50 nM measured 8 days post-infection; type: functional, organism-based
Summary of the method: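 Plaque reduction assay with HCMV Towne in HFFs, read at 8 days postinfection. Triplicate determinations in three independent experiments, mean ± SD.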

Human betaherpesvirus 5 [12] = assay: Antiviral activity against Human cytomegalovirus Towne infected in HFF assessed as decrease in virus DNA yield at 50 nM measured 96 hrs post-infection by real-time PCR analysis; type: functional, organism-based
Summary of the method: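 HFFs infected with HCMV Towne at MOI 1 pfu/cell and treated for 4 days. Supernatants collected and viral DNA yield quantified by real-time PCR. Triplicate determinations in three independent experiments, reported as mean ± SD.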

For C[C@H]1O[C@H](O[C@H]2CC[C@@]3(C)[C@H](CC[C@@H]4[C@@H]3CC[C@]3(C)[C@@H](C5=CC(=O)OC5)CC[C@]43O)C2)CC[C@@H]1O[C@@H]1CC[C@H](O[C@@H]2CC[C@H](O)[C@@H](C)O2)[C@@H](C)O1, the “Ratio CC50/EC50” value [1] was 7, the CC50 at 72 h [2] was 15 µM and the CC50 at 72 h [3] was 19 µM. For the same compound, the EC50 (Human betaherpesvirus 5 [4]) was 2.08 µM.

With C[C@H]1O[C@H](O[C@H]2[C@H](O)[C@H](O)[C@@H](O[C@H]3[C@H](O)[C@H](O)[C@@H](O[C@H]4CC[C@@]5(C)[C@H](CC[C@@H]6[C@@H]5CC[C@]5(C)[C@@H](C7=CC(=O)OC7)CC[C@]65O)C4)O[C@@H]3C)O[C@@H]2C)[C@@H](O)[C@@H](O)[C@@H]1O the “Ratio CC50/EC50” value [1] was 31, the CC50 at 72 h [2] was 10 µM and the CC50 at 72 h [3] was 16 µM. The EC50 (Human betaherpesvirus 5 [4]) was 0.32 µM.

In the case of C[C@H]1O[C@H](O[C@H]2[C@H](O)[C@H](O)[C@@H](O[C@H]3CC[C@@]4(C)[C@H](CC[C@@H]5[C@@H]4CC[C@]4(C)[C@@H](C6=CC(=O)OC6)CC[C@]54O)C3)O[C@@H]2C)[C@@H](O)[C@@H](O)[C@@H]1O, the “Ratio CC50/EC50” value [1] is reported as 32, the CC50 at 72 h [2] is reported as 6.7 µM and the CC50 at 72 h [3] is reported as 10 µM. For the same compound, the EC50 (Human betaherpesvirus 5 [4]) was 0.209 µM.

With C[C@@H]1O[C@@H](O[C@@H]2[C@@H](O)[C@@H](O)[C@H](O[C@@H]3[C@@H](O)[C@@H](O)[C@H](O[C@H]4CC[C@@]5(C)[C@H](CC[C@@H]6[C@@H]5CC[C@]5(C)[C@@H](C7=CC(=O)OC7)CC[C@]65O)C4)O[C@H]3C)O[C@H]2C)[C@H](O)[C@H](O)[C@H]1O the “Ratio CC50/EC50” value [1] was 30, the CC50 at 72 h [2] was 7 µM and the CC50 at 72 h [3] was 11 µM. For the same compound, the EC50 (Human betaherpesvirus 5 [4]) was 0.232 µM.

In the case of C[C@@H]1O[C@@H](O[C@@H]2[C@@H](O)[C@@H](O)[C@H](O[C@H]3CC[C@@]4(C)[C@H](CC[C@@H]5[C@@H]4CC[C@]4(C)[C@@H](C6=CC(=O)OC6)CC[C@]54O)C3)O[C@H]2C)[C@H](O)[C@H](O)[C@H]1O, the “Ratio CC50/EC50” value [1] is reported as 41, the CC50 at 72 h [2] is reported as 1.5 µM and the CC50 at 72 h [3] is reported as 6 µM. The EC50 (Human betaherpesvirus 5 [4]) was 0.0367 µM.

For C[C@@H]1O[C@@H](O[C@@H]2CC[C@H](O[C@@H]3CC[C@H](O[C@H]4CC[C@@]5(C)[C@H](CC[C@@H]6[C@@H]5CC[C@]5(C)[C@@H](C7=CC(=O)OC7)CC[C@]65O)C4)O[C@H]3C)O[C@H]2C)CC[C@H]1O, the “Ratio CC50/EC50” value [1] was 21, the CC50 at 72 h [2] was 2.4 µM and the CC50 at 72 h [3] was 9 µM. It also gave an EC50 (Human betaherpesvirus 5 [4]) of 0.113 µM.

For C[C@@H]1O[C@@H](O[C@H]2CC[C@@]3(C)[C@H](CC[C@@H]4[C@@H]3CC[C@]3(C)[C@@H](C5=CC(=O)OC5)CC[C@]43O)C2)CC[C@H]1O [RAMNODIGIN], the “Ratio CC50/EC50” value [1] was 174, the inhibition at 72 h, 0.1 µM [5] was 50% and the CC50 at 72 h [2] was 0.7 µM. It also gave a CC50 at 72 h [3] of 4 µM and an EC50 (Human betaherpesvirus 5 [4]) of 0.0038 µM.

With C[C@@H]1O[C@@H](O[C@H]2CC[C@@]3(C)[C@H](CC[C@@H]4[C@@H]3CC[C@]3(C)[C@@H](C5=CC(=O)OC5)CC[C@]43O)C2)[C@H](O)[C@H](O)[C@H]1O the “Ratio CC50/EC50” value [1] was 139, the CC50 at 72 h [2] was 0.7 µM and the CC50 at 72 h [3] was 2 µM. The EC50 (Human betaherpesvirus 5 [4]) was 0.0048 µM.

In the case of C[C@@H]1O[C@@H](O[C@@H]2CC[C@H](O[C@H]3CC[C@@]4(C)[C@H](CC[C@@H]5[C@@H]4CC[C@]4(C)[C@@H](C6=CC(=O)OC6)CC[C@]54O)C3)O[C@H]2C)CC[C@H]1O, the “Ratio CC50/EC50” value [1] is reported as 76, the CC50 at 72 h [2] is reported as 1.1 µM and the CC50 at 72 h [3] is reported as 7 µM. It also gave an EC50 (Human betaherpesvirus 5 [4]) of 0.0148 µM.

For C[C@H]1O[C@H](O[C@H]2CC[C@@]3(C)[C@H](CC[C@@H]4[C@@H]3CC[C@]3(C)[C@@H](C5=CC(=O)OC5)CC[C@]43O)C2)CC[C@@H]1O[C@@H]1CC[C@H](O)[C@@H](C)O1, the “Ratio CC50/EC50” value [1] was 15, the CC50 at 72 h [2] was 12.1 µM and the CC50 at 72 h [3] was 1 µM. The EC50 (Human betaherpesvirus 5 [4]) was 0.79 µM.

With C[C@]12CC[C@H](O[C@@H]3O[C@@H](CO)[C@H](O)[C@@H](O)[C@H]3O)C[C@H]1CC[C@@H]1[C@@H]2CC[C@]2(C)[C@@H](C3=CC(=O)OC3)CC[C@]12O the “Ratio CC50/EC50” value [1] was 127, the CC50 at 72 h [2] was 0.9 µM and the CC50 at 72 h [3] was 1.9 µM. The EC50 (Human betaherpesvirus 5 [4]) was 0.0073 µM.

With C[C@H]1O[C@H](O[C@H]2CC[C@@]3(C)[C@H](CC[C@@H]4[C@@H]3CC[C@]3(C)[C@@H](C5=CC(=O)OC5)CC[C@]43O)C2)[C@@H](O)[C@@H](O)[C@@H]1O the “Ratio CC50/EC50” value [1] was 86, the CC50 at 72 h [2] was 2.3 µM and the CC50 at 72 h [3] was 3.7 µM. The EC50 (Human betaherpesvirus 5 [4]) was 0.0266 µM.

With C[C@@H]1O[C@@H](O[C@H]2C[C@@H](O)[C@]3(CO)[C@H]4[C@H](O)C[C@]5(C)[C@@H](C6=CC(=O)OC6)CC[C@]5(O)[C@@H]4CC[C@]3(O)C2)[C@H](O)[C@H](O)[C@H]1O [OUABAIN] the Activity (HFF [6]) was “Not Active”, the Activity (HFF [7]) was “Active” and the Activity (HFF [8]) was “Not Active”.

For C[C@H]1O[C@H](O[C@H]2CC[C@@]3(C)[C@H](CC[C@@H]4[C@@H]3CC[C@]3(C)[C@@H](C5=CC(=O)OC5)CC[C@]43O)C2)CC[C@@H]1O, the “Ratio CC50/EC50” value [1] was 29, the CC50 at 72 h [2] was 1.1 µM and the CC50 at 72 h [3] was 4 µM. It also gave an EC50 (Human betaherpesvirus 5 [4]) of 0.0375 µM.

In the case of C[C@H]1O[C@@H](O[C@H]2[C@@H](O)C[C@H](O[C@H]3[C@@H](O)C[C@H](O[C@H]4CC[C@@]5(C)[C@H](CC[C@@H]6[C@@H]5CC[C@]5(C)[C@@H](C7=CC(=O)OC7)CC[C@]65O)C4)O[C@@H]3C)O[C@@H]2C)C[C@H](O)[C@@H]1O [DIGITOXIN], the “Ratio CC50/EC50” value [1] is reported as 120, the inhibition at 72 h, 0.1 µM [5] is reported as 50% and the Activity (HFF [6]) is reported as “Not Active”. For the same compound, the inhibition (Human betaherpesvirus 5 [9]) was “Active”, the Activity (HFF [7]) was “Active” and the CC50 at 72 h [2] was 2.8 µM. For the same compound, the inhibition (Human betaherpesvirus 5 [10]) was “Active”, the CC50 at 72 h [3] was 6 µM and the EC50 (Human betaherpesvirus 5 [4]) was 0.0233 µM. The inhibition (Human betaherpesvirus 5 [11]) was “Active”, the inhibition (Human betaherpesvirus 5 [12]) was “Active” and the Activity (HFF [8]) was “Not Active”.
